The test system of data set [1] is BC1 dhBMEC microvessels. The data set can be described thus: Cytokine activation: permeability, adhesion molecules and leukocyte adhesion. In kind it is cell-based, human. The essentials: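 dhBMEC microvessels in collagen I channels, perfused at ~1 dyn cm⁻² with serum-free endothelial media plus 1% platelet-poor serum, with or without 10 ng mL⁻¹ TNFα for 12 h. […] ICAM-1/VCAM-1 by immunostaining; breakdown by phase contrast. Mean ± SEM.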

Data set [2] has as its system iPS12, KW01 and AD6 dhBMEC microvessels.
The test system of data set [3] is BC1 dhBMEC microvessels. The data set can be described thus: Solute permeability of BC1 dhBMEC microvessels. To be noted: for Permeability on days four and six compared with day two: p > 0.05. In kind it is in vitro ADME, human.
In the next data set the test system is HUVEC microvessels. The experiment in a line: Solute permeability of HUVEC microvessels. In kind it is in vitro ADME, human. To be noted: for Permeability differences between day two, four and six: p > 0.05; for Permeability in HUVEC microvessels relative to BC1 dhBMEC microvessels: HUVEC vs BC1 dhBMEC.
Another data set relates to pial PCV microvessels. To be noted: rat, not told; cited from earlier work.
Data set [4] relates to iPS12, KW01 and AD6 dhBMEC microvessels. The experiment in a line: Solute permeability of dhBMEC microvessels from other iPSC lines. To be noted: day two, p > 0.05 for all comparisons.
The nature of data set [5]: Solute permeability of HUVEC microvessels. It counts as in vitro ADME, human. To be noted: human.
The subject of the next data set is p-glycoprotein. To be noted: healthy humans, continuous infusion of tariquidar ref 80; cited from earlier work.
Data set [6] deals with P-glycoprotein (P-gp) in BC1 dhBMEC microvessels (Homo sapiens, UniProt P08183). The data set can be described thus: Efflux inhibition in BC1 dhBMEC microvessels. It counts as cell-based.
Chain of P-glycoprotein (P-gp) in BC1 dhBMEC microvessels (P08183 whole entry): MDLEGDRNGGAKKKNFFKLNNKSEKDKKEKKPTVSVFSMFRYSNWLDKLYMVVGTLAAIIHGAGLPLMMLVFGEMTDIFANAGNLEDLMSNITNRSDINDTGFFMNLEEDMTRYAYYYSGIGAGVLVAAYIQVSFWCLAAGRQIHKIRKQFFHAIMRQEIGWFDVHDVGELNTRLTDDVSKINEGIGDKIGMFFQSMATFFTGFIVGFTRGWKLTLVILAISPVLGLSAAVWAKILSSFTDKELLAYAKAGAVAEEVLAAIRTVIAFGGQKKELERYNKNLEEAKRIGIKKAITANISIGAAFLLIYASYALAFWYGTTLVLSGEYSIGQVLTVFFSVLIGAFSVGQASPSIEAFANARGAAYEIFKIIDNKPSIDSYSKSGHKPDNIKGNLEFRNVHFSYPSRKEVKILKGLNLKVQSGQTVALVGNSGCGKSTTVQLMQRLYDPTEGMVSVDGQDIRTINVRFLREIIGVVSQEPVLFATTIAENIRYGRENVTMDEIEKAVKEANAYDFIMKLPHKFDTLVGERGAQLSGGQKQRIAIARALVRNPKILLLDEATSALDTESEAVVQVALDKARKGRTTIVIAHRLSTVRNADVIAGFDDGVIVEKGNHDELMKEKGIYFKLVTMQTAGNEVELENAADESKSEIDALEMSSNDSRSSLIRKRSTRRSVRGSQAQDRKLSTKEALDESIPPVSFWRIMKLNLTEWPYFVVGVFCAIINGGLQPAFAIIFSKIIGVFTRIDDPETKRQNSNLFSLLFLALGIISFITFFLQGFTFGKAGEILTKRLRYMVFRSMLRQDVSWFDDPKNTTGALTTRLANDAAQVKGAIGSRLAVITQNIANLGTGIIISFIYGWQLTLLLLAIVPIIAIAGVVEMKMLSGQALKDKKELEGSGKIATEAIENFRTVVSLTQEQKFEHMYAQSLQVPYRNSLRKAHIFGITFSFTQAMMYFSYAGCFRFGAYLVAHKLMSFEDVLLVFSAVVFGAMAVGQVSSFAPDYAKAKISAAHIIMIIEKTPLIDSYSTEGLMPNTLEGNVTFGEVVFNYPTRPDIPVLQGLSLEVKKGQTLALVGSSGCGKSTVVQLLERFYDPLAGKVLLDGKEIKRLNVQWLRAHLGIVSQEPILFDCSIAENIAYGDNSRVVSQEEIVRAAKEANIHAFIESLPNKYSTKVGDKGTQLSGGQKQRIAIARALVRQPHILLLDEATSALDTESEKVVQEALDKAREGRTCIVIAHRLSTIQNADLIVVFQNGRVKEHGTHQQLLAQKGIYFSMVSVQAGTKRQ
For data set [7] the following is noted: cited from earlier work.
The mark [8] stands for this setting: 12-hour perfusion of 2 μM tariquidar.

Read-outs that look alike come from different tables or passages of the source. Some results are limits rather than exact numbers.

Regarding TNFα, the “Expression of adhesion molecules ICAM-1 and VCAM-1” value in the data set with BC1 dhBMEC microvessels [1] (10 ng mL^−1 TNFα, 12 hours, immunocytochemistry) is reported as “upregulation”. For the same compound, in the data set on BC1 dhBMEC microvessels [1] (10 ng mL^−1 TNFα, 12 hours, p > 0.05 for all comparisons), the “Permeability of LY, R123 or 10 kDa dextran after TNFα compared to control” value is given as “did not alter”. For the same compound, in the data set on BC1 dhBMEC microvessels [1] (microvessels exposed to TNFα with adherent PBMCs), the “Time to macroscopic breakdown of microvessels” value is no more than 24 h.
With Lucifer yellow [LY], the “Permeability differences between BC1, iPS12, KW01 and AD6 microvessels” value in data set [2] is recorded as “no statistically significant differences”. The Permeability in the data set on BC1 dhBMEC microvessels [3] (BC1 dhBMEC microvessels, day two) was 2.50 ± 0.46 × 10^−7 cm s^−1. The “Permeability, average value across all time points” value in the data set on BC1 dhBMEC microvessels [3] (BC1 dhBMEC microvessels, over six days (days two, four, six)) is 2.84 ± 0.41 × 10^−7 cm s^−1. In addition, the “Permeability on days four and six compared with day two” value in the data set on BC1 dhBMEC microvessels [3] (BC1 dhBMEC microvessels) is “did not increase”. Also, the “PLY / PR123 (ratio of LY to R123 permeabilities)” value in the data set on BC1 dhBMEC microvessels [3] (dhBMEC microvessels, untreated) is on record as ~ 1.9. For the same compound, in the data set with HUVEC microvessels (HUVEC microvessels), the “Mean permeability over six days” value is 3.90 ± 0.16 × 10^−6 cm s^−1; the “PLY / PR123 (ratio of LY to R123 permeabilities)” value was ~ 1.3; the “Permeability differences between day two, four and six” value is recorded as “no statistically significant differences”. The “Permeability in HUVEC microvessels relative to BC1 dhBMEC microvessels” value in the data set on HUVEC microvessels is “more than 10 fold”. In addition, the “Permeability in 15 μm pial PCV microvessels” value in the data set on pial PCV microvessels is recorded as 1 – 2 × 10^−7.
As a reminder, the Papp is the rate of passage across a membrane or cell layer, normalised by area and donor concentration. Higher therefore signals ready permeation. Consider `COC(=O)c1ccccc1-c1c2ccc(=N)cc-2oc2cc(N)ccc12` [R123, Rhodamine 123], for which the “Permeability differences between BC1, iPS12, KW01 and AD6 microvessels” value in data set [4] is recorded as “no statistically significant differences”. Moreover, the “Permeability on days four and six compared with day two” value with BC1 dhBMEC microvessels [3] (BC1 dhBMEC microvessels) was “remained stable”. In addition, the “Permeability differences between day two, four and six” value in the data set on HUVEC microvessels (HUVEC microvessels) is listed as “no statistically significant differences”. Moreover, the “Permeability in HUVEC microvessels relative to BC1 dhBMEC microvessels” value in the data set with HUVEC microvessels is reported as “about 20 fold”. In data set [5], the Papp at 20 min, 5 μM is 3 ×10⁻⁶ cm/s.
Consider `COc1cc2c(cc1OC)CN(CCc1ccc(NC(=O)c3cc(OC)c(OC)cc3NC(=O)c3cnc4ccccc4c3)cc1)CC2` [tariquidar], for which the “Increase of verapamil distribution volume” value with p-glycoprotein was 2.73 fold. In data set [6] (setting [8]), the “Disruptions in paracellular permeability” value is “not observed” and the “Increase in permeability of P-gp substrate Rhodamine 123” value is on record as “two-fold”. Also, the “Cytotoxicity (barrier function and microvessel structure)” value in data set [6] (12 hours of tariquidar exposure) is on record as “did not result in apparent cytotoxicity”. In addition, the “Effect on mitochondrial localization of R123” value in [6] (tariquidar treated BC1 dhBMEC microvessels) is on record as “no noticeable effect”.
Turning to `OC[C@@H](O)[C@@H](O)[C@H](O)[C@H](O)CO` [mannitol, d-mannitol], the Solubility limit result in [7] is given as “around 1.4 M”.
